The source of these data is ChEMBL document CHEMBL3526048, “In vitro metabolism of rivoglitazone, a novel peroxisome proliferator-activated receptor γ agonist, in rat, monkey, and human liver microsomes and freshly isolated hepatocytes” (Drug Metab Dispos, 2011).

Holding throughout (type): ADME
Data set [1] concerns the target T1, UDP-glucuronosyltransferase 1A4 (Homo sapiens, UniProt P22310).
T1 sequence (P22310 whole entry): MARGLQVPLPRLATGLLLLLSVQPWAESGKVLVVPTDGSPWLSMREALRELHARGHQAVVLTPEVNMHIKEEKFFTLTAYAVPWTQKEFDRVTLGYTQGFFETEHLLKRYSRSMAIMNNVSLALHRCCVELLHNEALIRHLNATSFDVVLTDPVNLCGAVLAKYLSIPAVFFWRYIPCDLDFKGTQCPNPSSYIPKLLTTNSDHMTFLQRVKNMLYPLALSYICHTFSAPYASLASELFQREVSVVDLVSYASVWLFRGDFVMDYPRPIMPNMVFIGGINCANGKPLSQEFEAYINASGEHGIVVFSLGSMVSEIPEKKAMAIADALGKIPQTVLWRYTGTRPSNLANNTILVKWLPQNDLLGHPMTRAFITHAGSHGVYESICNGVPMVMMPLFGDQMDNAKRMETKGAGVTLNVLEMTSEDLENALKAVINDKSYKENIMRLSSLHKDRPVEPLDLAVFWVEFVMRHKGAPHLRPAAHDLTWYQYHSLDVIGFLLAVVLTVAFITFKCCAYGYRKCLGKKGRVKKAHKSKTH
The data set is described as follows: Activity of human UGT1A4 expressed in microsomes isolated from baculovirus infected insect cell assessed as enzyme-mediated (2S,3S,4S,5R,6R)-6-((1-carboxy-2-(4-((6-methoxy-1-methyl-1H-benzo[d]imidazol-2-yl)methoxy)phenyl)ethylthio)carbonylamino)-3,4,5-trihydroxytetrahydro-2H-pyran-2-carboxylic acid formation at 20 uM after 4 hrs by radio-HPLC/LC-MS/MS analysis in presence of UDPGA.

For data set [2], the target named is T2, UDP-glucuronosyltransferase 1A10 (Homo sapiens, UniProt Q9HAW8).
T2 sequence (Q9HAW8 whole entry): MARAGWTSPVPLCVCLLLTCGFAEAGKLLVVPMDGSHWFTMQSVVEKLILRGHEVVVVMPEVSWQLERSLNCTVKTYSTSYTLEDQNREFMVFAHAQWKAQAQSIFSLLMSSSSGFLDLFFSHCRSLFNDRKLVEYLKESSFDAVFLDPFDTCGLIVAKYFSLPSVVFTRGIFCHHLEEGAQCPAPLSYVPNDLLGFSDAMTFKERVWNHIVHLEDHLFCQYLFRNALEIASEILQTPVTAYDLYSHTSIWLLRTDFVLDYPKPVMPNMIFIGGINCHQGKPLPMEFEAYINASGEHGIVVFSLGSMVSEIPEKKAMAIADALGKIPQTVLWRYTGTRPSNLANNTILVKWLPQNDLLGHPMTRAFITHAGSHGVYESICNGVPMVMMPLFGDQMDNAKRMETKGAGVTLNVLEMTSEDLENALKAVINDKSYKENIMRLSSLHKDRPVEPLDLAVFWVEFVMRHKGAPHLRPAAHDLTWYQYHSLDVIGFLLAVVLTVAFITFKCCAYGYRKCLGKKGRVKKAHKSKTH
Nature of the data set: Activity of human UGT1A10 expressed in microsomes isolated from baculovirus infected insect cell assessed as enzyme-mediated (2S,3S,4S,5R,6R)-6-((1-carboxy-2-(4-((6-methoxy-1-methyl-1H-benzo[d]imidazol-2-yl)methoxy)phenyl)ethylthio)carbonylamino)-3,4,5-trihydroxytetrahydro-2H-pyran-2-carboxylic acid formation at 20 uM after 4 hrs by radio-HPLC/LC-MS/MS analysis in presence of UDPGA. The essentials:
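Alamethicin (50 μg/mg protein, 15 min on ice) pretreated expressed human UGT microsomes (1 mg/ml protein) from baculovirus-infected insect cells. Incubation with [¹⁴C]rivoglitazone (20 μM) in 100 mM Tris-HCl (pH 7.5) with 10 mM MgCl₂, started by 5 mM UDPGA, 4 h at 37°C with shaking. UGT insect-cell control supersomes were run alongside. Acetonitrile stop, concentrated supernatant analysed by radio-HPLC, LC-MS and LC-MS/MS.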

The target of data set [3] is T3, Cytochrome P450 2C8 (Homo sapiens, UniProt P10632).
T3 sequence (P10632 whole entry): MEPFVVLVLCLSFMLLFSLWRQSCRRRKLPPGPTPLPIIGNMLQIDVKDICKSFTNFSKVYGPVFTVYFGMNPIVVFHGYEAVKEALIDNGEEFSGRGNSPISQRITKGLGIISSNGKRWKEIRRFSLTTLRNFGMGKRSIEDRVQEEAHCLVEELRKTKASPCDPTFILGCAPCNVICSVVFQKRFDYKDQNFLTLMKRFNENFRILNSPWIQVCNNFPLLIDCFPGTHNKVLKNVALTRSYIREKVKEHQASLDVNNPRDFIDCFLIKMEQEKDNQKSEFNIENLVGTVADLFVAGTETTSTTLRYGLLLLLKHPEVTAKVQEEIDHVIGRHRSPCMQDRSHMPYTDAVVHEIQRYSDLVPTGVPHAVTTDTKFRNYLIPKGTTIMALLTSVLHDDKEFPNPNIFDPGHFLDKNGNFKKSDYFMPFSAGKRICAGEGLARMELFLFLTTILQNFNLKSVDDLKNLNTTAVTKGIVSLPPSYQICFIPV
The data set is described as follows: Activity of human CYP2C8 expressed in microsomes isolated from baculovirus infected insect cell assessed as enzyme-mediated (2S,3S,4S,5R,6R)-6-((1-carboxy-2-(4-((6-methoxy-1-methyl-1H-benzo[d]imidazol-2-yl)methoxy)phenyl)ethylthio)carbonylamino)-3,4,5-trihydroxytetrahydro-2H-pyran-2-carboxylic acid formation at 20 uM after 2 hrs by radio-HPLC/LC-MS/MS analysis in presence of NADPH-generating system/SAM.

Data set [4] concerns the target Cytochrome P450 3A4 (Homo sapiens, UniProt P08684). The data set is described as follows: Activity of human CYP3A4 expressed in microsomes isolated from baculovirus infected insect cell assessed as enzyme-mediated 2-mercapto-3-(4-((6-methoxy-1-methyl-1H-benzo[d]imidazol-2-yl)methoxy)phenyl)propanamide formation at 20 uM after 2 hrs by radio-HPLC/LC-MS/MS analysis in presence of NADPH-generating system and NADPH-generating system/SAM.

Data set [5] concerns the target Cytochrome P450 2D6 (Homo sapiens, UniProt P10635). The data set is described as follows: Activity of human CYP2D6 expressed in microsomes isolated from baculovirus infected insect cell assessed as enzyme-mediated (2S,3S,4S,5R,6R)-3,4,5-trihydroxy-6-(5-(4-((6-methoxy-1-methyl-1H-benzo[d]imidazol-2-yl)methoxy)benzyl)-2,4-dioxothiazolidin-3-yl)tetrahydro-2H-pyran-2-carboxylic acid formation at 20 uM after 2 hrs by radio-HPLC/LC-MS/MS analysis in presence of UDPGA and UDPGA/SAM.

Data set [6] addresses T3, Cytochrome P450 2C8. The data set is described as follows: Activity of human CYP2C8 expressed in microsomes isolated from baculovirus infected insect cell assessed as enzyme-mediated 2-hydroxy-3-(4-((6-methoxy-1-methyl-1H-benzo[d]imidazol-2-yl)methoxy)phenyl)propanamide formation at 20 uM after 2 hrs by radio-HPLC/LC-MS/MS analysis in presence of NADPH-generating system and NADPH-generating system/SAM. The essentials: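 Baculovirus/insect-cell microsomes expressing single human CYPs, 1 mg/ml protein, with 50 mM potassium phosphate (pH 7.4) or 100 mM Tris-HCl (pH 7.5). NADPH-generating system: 2 mM NADP⁺, 20 mM glucose 6-phosphate, 2 units/ml G6PDH, 10 mM MgCl₂. [¹⁴C]rivoglitazone at 20 μM, 2 h at 37°C with shaking. Control used insect-cell control supersomes. Stopped with acetonitrile; supernatant concentrated under nitrogen; metabolites analysed by radio-HPLC, LC-MS and LC-MS/MS.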

SMILES strings stand for the structures.

Chain of Cytochrome P450 3A4 (P08684 whole entry): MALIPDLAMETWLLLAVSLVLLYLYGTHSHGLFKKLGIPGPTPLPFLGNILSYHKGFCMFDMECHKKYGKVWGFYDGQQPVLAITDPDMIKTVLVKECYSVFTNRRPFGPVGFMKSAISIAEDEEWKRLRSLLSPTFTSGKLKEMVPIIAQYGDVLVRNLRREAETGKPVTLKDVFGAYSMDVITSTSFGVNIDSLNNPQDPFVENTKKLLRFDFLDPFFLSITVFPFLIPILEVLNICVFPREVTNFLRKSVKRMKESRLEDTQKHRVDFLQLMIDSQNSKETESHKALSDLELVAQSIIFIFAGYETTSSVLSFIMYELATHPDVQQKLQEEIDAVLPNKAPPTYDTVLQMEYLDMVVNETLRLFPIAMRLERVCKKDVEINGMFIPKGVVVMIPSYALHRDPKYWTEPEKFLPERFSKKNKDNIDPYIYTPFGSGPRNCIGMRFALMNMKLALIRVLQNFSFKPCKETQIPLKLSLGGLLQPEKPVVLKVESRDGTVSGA
Chain of Cytochrome P450 2D6 (P10635 whole entry): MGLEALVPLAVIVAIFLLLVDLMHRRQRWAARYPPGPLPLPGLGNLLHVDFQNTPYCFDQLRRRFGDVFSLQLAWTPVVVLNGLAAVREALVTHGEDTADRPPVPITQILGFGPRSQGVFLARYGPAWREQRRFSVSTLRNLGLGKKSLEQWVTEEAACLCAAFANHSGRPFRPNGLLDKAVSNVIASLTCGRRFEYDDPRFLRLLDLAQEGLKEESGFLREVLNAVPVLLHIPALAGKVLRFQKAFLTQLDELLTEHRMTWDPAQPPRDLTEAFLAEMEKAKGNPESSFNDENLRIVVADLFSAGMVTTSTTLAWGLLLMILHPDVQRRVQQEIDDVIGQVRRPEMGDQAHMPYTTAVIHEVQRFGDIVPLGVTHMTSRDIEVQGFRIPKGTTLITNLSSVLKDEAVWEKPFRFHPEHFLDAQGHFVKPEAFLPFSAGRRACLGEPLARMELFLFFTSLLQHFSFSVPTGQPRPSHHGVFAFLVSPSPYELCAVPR

Consider `COc1ccc2nc(COc3ccc(C[14CH]4SC(=O)NC4=O)cc3)n(C)c2c1.Cl` (racemic), for which the Drug metabolism result is “metabolite_not_detected” in data set [1]; “metabolite_not_detected” in data set [2]; “metabolite_not_detected” in data set [3]; “metabolite_detected” in data set [4]; “metabolite_not_detected” in data set [5]; “metabolite_detected” in data set [6].
